High-throughput results (PubChem)
Only some compounds are listed: those with a hit (about 2.3% of all), similar ones and a draw of the others.
TRPC4 act: TRPC4 (mouse) channel activation; Q9QUQ5; HEK293 TRPC4beta/mu-opioid, Fluo4 calcium fluorescence; stronger effect = higher value; B-score at 10 µM; 310,000 compounds, 0.49% hits; AID 2237;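 active means B-score above 5 SD of library B-scores, and initial fluorescence ratio not above library mean plus 5 SD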;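 further: positive B-score marks a calcium rise read as TRPC4 activation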
Target sequence (Q9QUQ5 whole entry, looked up): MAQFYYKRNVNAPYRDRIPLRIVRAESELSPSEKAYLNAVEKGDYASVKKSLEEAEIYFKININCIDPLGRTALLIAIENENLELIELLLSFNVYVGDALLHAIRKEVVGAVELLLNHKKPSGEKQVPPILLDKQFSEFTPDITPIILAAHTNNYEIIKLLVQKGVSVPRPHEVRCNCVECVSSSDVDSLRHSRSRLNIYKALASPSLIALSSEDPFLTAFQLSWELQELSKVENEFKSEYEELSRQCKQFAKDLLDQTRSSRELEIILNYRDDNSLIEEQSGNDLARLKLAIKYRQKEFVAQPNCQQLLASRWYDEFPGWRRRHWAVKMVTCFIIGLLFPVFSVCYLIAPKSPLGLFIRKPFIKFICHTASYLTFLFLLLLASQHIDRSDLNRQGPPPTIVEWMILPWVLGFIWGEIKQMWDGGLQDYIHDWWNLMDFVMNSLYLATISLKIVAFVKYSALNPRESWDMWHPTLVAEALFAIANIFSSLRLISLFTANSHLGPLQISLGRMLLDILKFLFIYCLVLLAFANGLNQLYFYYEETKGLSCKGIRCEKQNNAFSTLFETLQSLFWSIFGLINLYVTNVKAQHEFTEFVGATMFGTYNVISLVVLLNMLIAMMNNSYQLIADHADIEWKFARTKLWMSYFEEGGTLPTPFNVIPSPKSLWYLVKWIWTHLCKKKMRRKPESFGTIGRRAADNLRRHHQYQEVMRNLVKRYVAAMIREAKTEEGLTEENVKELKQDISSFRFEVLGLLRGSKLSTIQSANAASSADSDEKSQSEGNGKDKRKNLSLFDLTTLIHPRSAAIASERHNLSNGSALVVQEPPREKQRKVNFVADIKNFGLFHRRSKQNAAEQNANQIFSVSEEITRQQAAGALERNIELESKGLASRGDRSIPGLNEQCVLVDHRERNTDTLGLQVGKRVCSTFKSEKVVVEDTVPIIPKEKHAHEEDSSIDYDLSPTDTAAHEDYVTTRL
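Assay system: HEK293 cells stably co-expressing mouse TRPC4beta and mu-opioid receptor / Timing: Fluo4 dye loading 45 min at room temperature, 110 s recording / Signal: Fluo4 calcium-sensitive dye fluorescence, kinetic, 1 Hz baseline / Read-out: integrated baseline-normalised fluorescence ratio, converted to per-well B score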
TRPC4 inh: TRPC4 (mouse) channel inhibition | Q9QUQ5 | HEK293 TRPC4beta/mu-opioid, DAMGO-evoked Fluo4 calcium flux; stronger effect = lower value | B-score at 10 µM | 300,000 compounds, 0.39% hits;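 active means B-score over 3 SD under the library average, no early fluorescence shift, positive overall ratio signal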
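Assay system: TRPC4beta/mu-opioid receptor HEK293 cell line; compound dosing: single concentration per test compound; detection: Fluo4 Ca2+ flux fluorescence; evaluation: per-well B score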
TRPC4 potent: TRPC4 (mouse) allosteric potentiation; HEK293 TRPC4beta/mu-opioid, DAMGO EC20, Fluo-4 Ca2+ flux; stronger effect = higher value; Q9QUQ5; 310,000 compounds, 0.42% hits; B-score at 10 µM;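 active means B-score of calcium response area above 5 SD of library B-scores, with initial fluorescence ratio within 5 SD of library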;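 further: B-score of integrated fluorescence ratio over time as area under calcium response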
TRPC6 inhibitor: mouse TRPC6 channel inhibition; Q61143; HEK293-TRPC6, membrane potential dye, ACh-evoked depolarization; stronger effect = lower value; B-score at 10 µM; 310,000 compounds, 1.1% hits;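 active means B-score under library mean minus 3 SD, initial fluorescence not abnormally high, positive integrated signal ratio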;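 further: B-score derived from integrated fluorescence ratio over the kinetic read; more negative B-score means stronger inhibition of depolarization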
TRPC6 act: mouse TRPC6 channel activation | B-score at 10 µM | HEK293-TRPC6 membrane potential dye fluorescence; stronger effect = higher value | Q61143 | AID 2550 | 310,000 compounds, 0.13% hits;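 active means B-score of the integrated fluorescence ratio above library mean plus 3 SD, and starting fluorescence ratio within library mean plus 5 SD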;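 further: higher score means more depolarization so channel activation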
* marks the source's active call; other numbers are inactive results; i = inactive.

SMILES | TRPC4 act | TRPC4 inh | TRPC4 potent | TRPC6 inhibitor | TRPC6 act
N#Cc1ncc(-c2ccc3c(c2)OCCOCCOCCOCCO3)nc1C#N | i | i | i | i | i
CC(NC(=O)Cn1cc(C(F)(F)F)ccc1=O)c1ccc(F)cc1 (centres undefined) | i | i | i | i | i
CC(C)C(=O)NC(C)C(c1cccs1)N1CCN(c2ccccc2)CC1 (centres undefined) | 53* | i | i | i | i
O=C(C1CCCN(Cc2ccccc2)C1)N1CCc2ccccc2C1 (centres undefined) | 160* | i | i | i | i
CC(NC(=O)c1ccco1)C(c1cccs1)N1CCN(c2ccccc2)CC1 (centres undefined) | i | -6* | i | i | i
O=C1CC(N2CCN(Cc3ccc4c(c3)OCO4)CC2)C(=O)N1CCc1ccccc1 (centres undefined) | i | i | i | i | i
COc1ccc(C(CNC(=O)C2CC(=O)N(Cc3ccc(C)cc3)C2)N(C)C)cc1 (centres undefined) | 66* | i | i | i | i
Cc1cc(N2CCCCCC2)nc2ccccc12 | i | -6* | i | i | i
CCCCNc1nc(-c2ccccc2)c(C(=O)OCC)cc1C#N | i | -6* | i | i | i
CCOc1ccccc1OCCCCCc1c(C)n[nH]c1C | i | i | i | i | i
CCN1CCCC1CNC(=O)c1cc2c(OC)cccc2[nH]1 (centres undefined) | 154* | i | i | i | i
CC1(C)CC(NC(=O)C2CCC(=O)N(C3CC3)C2)CC(C)(C)C1 (centres undefined) | i | i | i | i | i
CN(C)C(CNc1ccc(C(F)(F)F)cn1)c1ccccc1 (centres undefined) | 97* | i | i | i | i
COc1cc(C(Nc2ccccn2)c2c(NC(=O)c3ccco3)sc(C)c2C)cc(OC)c1OC (centres undefined) | i | i | i | i | i
Cc1ccc2c(C)c(C(=O)N3CCC(O)(c4ccccc4)CC3)oc2c1C | i | i | 13* | i | i
COCCNc1nc2sc3c(c2c(=O)n1Cc1ccco1)CCCCC3 | i | i | i | i | i
CC1CCCN(c2c([N+](=O)[O-])cc(C(=O)O)cc2[N+](=O)[O-])C1 (centres undefined) | i | -5* | i | i | i
CN(C)C(CNc1ncnc2sccc12)c1ccccc1 (centres undefined) | 75* | i | i | i | i
Cc1cc(C)c(S(=O)(=O)NC2CCN(Cc3ccccc3)CC2)c(C)c1 | i | i | i | i | i
COc1cc2c(cc1OC)C(C)N(CCc1ccc(Cl)cc1)CC2 (centres undefined) | i | -6* | i | i | i
CCOC(=O)C1(CCCc2ccccc2)CCN(Cc2cnc(C)s2)CC1 | 74* | i | i | i | i
CCCCC(=O)Nc1ccc2c(c1)nc(CCN1CCN(c3ccccn3)CC1)n2C | i | i | i | i | i
CC(=O)Nc1cccc(NC(=S)Nc2cccc(Cl)c2Cl)c1 | i | i | i | i | i
CCC1CCCCN1S(=O)(=O)c1ccc(C(=O)N(CCCN(C)C)c2nc3cc4c(cc3s2)OCO4)cc1 (centres undefined) | 130* | i | i | i | i
Cc1ccc(S(=O)(=O)c2c(C(=O)c3ccccc3)cnc3cc4c(cc23)OCCO4)cc1 | i | i | 18* | i | i
SMILES | TRPC4 act | TRPC4 inh | TRPC4 potent | TRPC6 inhibitor | TRPC6 act
Cc1ccc(Nc2ncc3c(n2)CC(C)(C)CC3=O)cc1 | i | i | 18* | i | i
O/N=C/c1cccc[n+]1CCCCCC[n+]1ccccc1/C=N/O | i | i | i | i | i
COc1c(C(=O)Nc2nnc(C3CC3)s2)csc1Cl | i | i | i | i | i
COc1ccc(-c2nnc(SCC(=O)NC3CCCC3)n2C)cc1 | i | i | i | i | i
CN(CC(=O)Nc1ccc(SC(F)F)cc1)C1CCCCC1 | i | -6* | i | i | i
O=C(NC(=S)NNC(=O)c1ccco1)c1ccc(Br)cc1 | 121* | -8* | i | i | i
CC(C)c1nc(SCc2ccccn2)c2c(=O)n(C)c(=O)n(C)c2n1 | 52* | i | i | i | i
COc1ccc(C(=O)NC2CCN(CC(=O)NC3CCCCC3)CC2)cc1 | i | -6* | i | i | i
Cn1c(=O)n(-c2cccc(Cl)c2)c(=O)c2c3c(sc21)COC(C)(C)C3 | i | i | i | i | i
CN(CCc1ccccn1)C(=O)CC1C(=O)NCCN1Cc1ccccc1C(F)(F)F (centres undefined) | 131* | i | i | i | i
CC(=O)Oc1cc2oc(=O)cc(C)c2cc1Cl | i | i | i | i | i
O=C(c1ccc2c(c1)OCCO2)N1CCN(c2ncc(C(F)(F)F)cc2Cl)CC1 | 49* | i | i | i | i
CCCN(CC(=O)Nc1ccccc1C)C(=O)c1ccc(N2CCCC2)c([N+](=O)[O-])c1 | i | i | i | i | i
O=C(c1cccc(S(=O)(=O)N2CCCC2)c1)N1CCN(c2ccccc2F)CC1 | i | i | i | i | i
Cc1ccccc1N1CC(O)(c2ccccc2)[N+]2=C1SCC2 (centres undefined) | 83* | i | i | i | i
CC(C)CNc1nc(N)c([N+](=O)[O-])c(N2CCCCCC2)n1 | i | i | i | i | i
CN1CCN(CC(=O)N2c3ccccc3C(=O)Nc3cccnc32)CC1 | i | i | i | -6* | i
CCN1CCCC1CNCc1ccc(Cl)cc1Cl (centres undefined) | i | i | 29* | i | i
CC(C)c1ccccc1OCCCCCNCCO | i | i | 13* | i | i
CN(C)CCCN(C(=O)c1ccc(Br)s1)c1nc2cc3c(cc2s1)OCO3 | i | -7* | i | i | i
O=C(c1ccc2c(c1)OCO2)C1CCCN(Cc2cccn2-c2cccnc2)C1 (centres undefined) | i | -6* | i | i | i
NC(=O)c1ccc(C(F)(F)F)n(Cc2cccc(Cl)c2)c1=O | i | i | i | i | i
CN(C)CCCN(C(=O)c1ccc2c(c1)CCCC2)c1nc2cc3c(cc2s1)OCO3 | i | i | i | i | i
